Laboratory results reported in the RNAGym collection of RNA variant scans (doi:10.1126/science.aae0568).
Variants at the floor of the assay were thinned out.

B1: tRNA (parent)
chain: GUUCCGUUGGCGUAAUGGUAACGCGUCUCCCUCCUAAGGAGAAGACUGCGGGUUCGAGUCCCGUACGGAACG

Variants of: B1
Assay: yeast fitness relative to wild type (ratio to wild type); higher = fitter; tRNA-Arg(CCU), competitive growth, 37 C, YPD
Method in brief: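 Changes in genotype frequencies gave Darwinian fitness relative to wild type. Frequencies were read by 100-nucleotide paired-end sequencing of gene amplicons before and after pooled Saccharomyces cerevisiae strains, carrying tRNA-Arg(CCU) gene variants at the native locus, were competed in YPD at 37°C for 24 hours in six replicates. A genotype was kept only with ≥ 100 starting reads, and estimates < 0.5 were set to 0.5.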

Variant	yeast fitness
GUUCUGUUGGCGUAAUGGUAACGCGUCUCCCUCCUAAGGAGAAAACUGCGGGUUCGAGUCCCGUACGGAACG	1.08
GUUCCGUAGGCGUAAUGGUAACGCGUCUCCCGCCUCAGGAGAAGACGGCGGGUUCGAGUCCCGUACGGAACG	≤ 0.5
GUUCCGUUGGCGUGAUGGUAACGCGUUUCCCUCCUAAGGAGAAGAAUGCGGGUUCGAGUCCCGUACGGAACG	0.673
GUCCCGUUGGCGUAAUGGUAACGUGUCUCCCUCCUAAGGAGAAGAUUGCGGGUUCGAGUCCUGUACGGAACG	≤ 0.5
GUACCGUUGGCGUAAUGGUAACGCGUCUCCCUCCUAAGGAGAAGACUGCGGGUACCAGUCCCGUACGGAACG	0.767
GUUCCGUUGGCGUAAGGGUAACGCGUCUCCCUCCUAAGGAGUAGACUGCGGGUUCGAGUCCCGUACGGAACG	0.994
GUUCCGAUGGCGUAAUGGUAACGCGUCUCCCUCCUAAGGAGAAGACUGCGGGUUCGAGUCCCGUUCGGAACG	0.996
GUUCCGUUGACGUAAUGGUAACGCGUGUCCCUCCUAAGGAGAAGACUGCGGGUUAGAGUCACGUACGGAACG	≤ 0.5
GUUCCGUUGGCGUAAUGGUAACGCGUCUCCCCCCUAAGGAGAAGUCUGCGGGUUCGAGUCCCGUACAGAACG	≤ 0.5
GUUCCAUUGGAGUAAUGGUAAGGCGUCUCCCUCCUAAGGAGAAGACUGCGGGUUCGAGUCCCGUACGGAACG	≤ 0.5
GUUCCGUUGGCAUAACGGUAACGCGUCUCCCUCCUAAGGAGAAGACUGCGGGUUGGAGUCCCGUCCGGAACG	≤ 0.5
GUUCCGUUGGCGUAAUGGUAACGCGUCUCGCUCCUAAGGAGAAGACAGCGGGUUCGAGUCCCGUACGAAACG	≤ 0.5
GUUCCGUUGGCGUAAUGGUAACGCGUCUCCCUCCUUAGGAGAAGACUGGCGGUUCGAGUCCCGUACGGAACG	≤ 0.5
GUUCCGUUGGCGUAAUGGUAACGCGUCUCCCUCCUAAGAAGAAGACUGCGGGUUCGCGUCCCGUACGGAACG	0.663
GUUCCGUUGGCGUAAUGGUAACGCGUCUCCCUCUUAAAGAGAAGACUGCGGGUUCAAGUCCCGUACGGAACG	0.611
GUUCCGUUGGCGUAAUGGUAAUGCGUCUCCCCCCUAAGGAGAAGACUGCGGGUUCGAGUCGCGUACGGCACG	≤ 0.5
GUUUCGUUGGCGUAAUGGUCACGCGGCUCCCUCCUAAGGAGAAGACUGCGGGUUCGAGUCCCGUACGGAACG	0.552
GUUCCGUUGGCGUAAUGGUAACGCGUCUCCCUCCUAAGGAGAAGACUGCGGGUUAAAGUCCCGUACGGAACG	0.514
GUUCGAUUGGCGUAAUGGUAACGCGUCUUCGUGCUAAAGAGAAGACUGCGGGUUCGAGGCCCGUACGGAACG	≤ 0.5

Variant	yeast fitness
GUUCUGUUGGCGUAGUGGUAACGCGUCUCCCUCCUAAGGAGAAGACUGCGGGUUCGAGUACCGUACGGACCG	≤ 0.5
GUUCCGUUGGCGUACUGGUAACGCGUCUCCCUCCUAAGGAGACGACUGCGGGUUCGAAUCCCGUACGGAACG	≤ 0.5
GUUCCGUUGGUGUAAUAGUAACGCGUCUCCCUCCUAAGGAGAAGACUGCGGGUUCGAGUCCCGUACGGAACG	0.961
GCUCCGUUGGCGUAAUGGUAACGCGUCUCCCUCCUAAGGAGAAAAUUGCGGGUUCGAGUCCCGUACGGCACG	0.784
GUUCCGUUGGUGUAAUGGUAACGCGUCUCCCUCCUAAGGAGAAGGCUGAGGGUUCGAGUCCCGUACGGAACG	0.567
GUUCUGUUGGCGUAAUGGUAAGGCGUCUCCCUCCUAAGGAGAAGACCGCGGGUUCGAGUCCCGUACGGAACG	0.687
GUUUCGUUGGCGUAAUGGUAUCGUGUAUCCCUCCUACGGUGAAGACUGCGGGUUCGAGUCCCGUACCGAACG	≤ 0.5
GUUUCGUUGGCGUAAUGGUAACGCGUCUCCCUCCUAAGGAGAAGACUGCGGGUUCGAGUCCCCUACGGAACG	0.782
GUUCCGUUGGCGUAAUGGUAACGCGUCUCCCGGCUAAGGAGAAGACUGCGGGUUCGAGUCCCGUAUGGUACG	≤ 0.5
GUUCCGUUGGCGUAAUGGUAACGCGCCUCCCUCCUAAGGAGAAGACUGGGGGUUUGAGUCCCGUACGGAACG	≤ 0.5
GUUCCGUUGGUGUAAUGGUAACGCGGCUCCCACCUAAGGAGACGACUGCGGGCUCGAGUCCCGUACGGAUCG	≤ 0.5
GUUCCGUUGGCGUAAUGGUAACGCGUGUCCCUCCUAAGGAAAAGACUGCGGGUUCGAGUCCCGUACAGAACG	0.789
GUUCCGUUGGCGUCAUGGUAACGCGUCUCCCUCCUAAGGAGAAGACUGCGGGUUCGGGUCCCGUACGGUACG	≤ 0.5
GUUCCGUUGGCGUAAUGGUAACGCGUUUCCCUCCAAAGGAGAAGACUGCGGGUUCGAGCCCCGUACGGAACG	≤ 0.5
GAUCCGUUGGCGUAAUGGUAACGCGUGUCCCUCCUAAGGAGAAGACUGCGGGUUCGAGUCCCGUACGGAACG	0.764
GUUCCGUUGGAGUAGUGGUAACGCGUCUCCCUCCUAAGGGGAAGACUGUGGGUUCGAGUAACGUACGGAACG	≤ 0.5
GUUCCGUUGGCGAAAUGGUAACGCGUCUCCCUCCUAAGGAGAAGACUGCGGGUUCGAGUCCCGUACCGAACG	0.945
GUUCUGUUGGCGUAAUGGUAACGCGUCCGCCUCCUAAGGAGAAGACUGCGGGUUCGAGUCUCGUACGGAACG	0.563
